In ChEMBL document CHEMBL5126600, “Discovery of the First-in-Class G9a/GLP Covalent Inhibitors” (J Med Chem, 2022):

Columns and labels:
[1] = molecular target: Histone-lysine N-methyltransferase EZH2 (Homo sapiens) (UniProt Q15910); assay: Inhibition of N-terminal His-tagged EZH2 (2 to 746 residues) (unknown origin) expressed in baculovirus expression system at 1 uM using 3H-SAM as a substrate relative to control
Procedure, shortened: (§1)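 Contracted 3H-SAM methyl-transfer scintillation proximity assay against a panel of methyltransferases; compound tested at 1 μM in duplicate; inhibition expressed as percent of control enzyme activity.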

[2] = molecular target: N-lysine methyltransferase KMT5A (Homo sapiens) (UniProt Q9NQR1); assay: Inhibition of SETD8 (unknown origin) at 1 uM using 3H-SAM as a substrate relative to control; procedure, shortened: as §1
[3] = molecular target: Histone-lysine N-methyltransferase SMYD3 (Homo sapiens) (UniProt Q9H7B4); assay: Inhibition of recombinant human C-terminal His-tagged SMYD3 (2 to 428 residues) expressed in Sf9 insect cells at 1 uM using 3H-SAM as a substrate relative to control; procedure, shortened: as §1
[4] = molecular target: Histone-lysine N-methyltransferase SUV39H1 (Homo sapiens) (UniProt O43463); assay: Inhibition of N-terminal fusion protein with C-terminal His-tagged SUV39H1 (44 to 412 residues) (unknown origin) expressed in Escherichia coli at 1 uM using 3H-SAM as a substrate relative to control; procedure, shortened: as §1
[5] = molecular target: Histone-lysine N-methyltransferase EHMT1 (Homo sapiens) (UniProt Q9H9B1); assay: Inhibition of human GLP (982 to 1266 residues) using H3 peptide as substrate in presence of SAM cofactor by scintillation counting method; details: time 5-45 min, TDE = time-dependent effect
Procedure, shortened: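 Contracted scintillation proximity assay following 3H-methyl transfer from SAM (1 μM) to H3 peptide (0.05 μM) by G9a or GLP (5 nM each), with preincubation times of 5, 15 or 45 min; four replicates.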

[6] = molecular target: T1, Histone-lysine N-methyltransferase EHMT2 (Homo sapiens) (UniProt Q96KQ7); assay: Inhibition of human G9a (913 to 1193 residues) assessed as covalent modification by measuring G9a adduct formation by mass spectrometry; details: time <= 120.0 min, TDE = time-dependent effect
T1 sequence (whole entry): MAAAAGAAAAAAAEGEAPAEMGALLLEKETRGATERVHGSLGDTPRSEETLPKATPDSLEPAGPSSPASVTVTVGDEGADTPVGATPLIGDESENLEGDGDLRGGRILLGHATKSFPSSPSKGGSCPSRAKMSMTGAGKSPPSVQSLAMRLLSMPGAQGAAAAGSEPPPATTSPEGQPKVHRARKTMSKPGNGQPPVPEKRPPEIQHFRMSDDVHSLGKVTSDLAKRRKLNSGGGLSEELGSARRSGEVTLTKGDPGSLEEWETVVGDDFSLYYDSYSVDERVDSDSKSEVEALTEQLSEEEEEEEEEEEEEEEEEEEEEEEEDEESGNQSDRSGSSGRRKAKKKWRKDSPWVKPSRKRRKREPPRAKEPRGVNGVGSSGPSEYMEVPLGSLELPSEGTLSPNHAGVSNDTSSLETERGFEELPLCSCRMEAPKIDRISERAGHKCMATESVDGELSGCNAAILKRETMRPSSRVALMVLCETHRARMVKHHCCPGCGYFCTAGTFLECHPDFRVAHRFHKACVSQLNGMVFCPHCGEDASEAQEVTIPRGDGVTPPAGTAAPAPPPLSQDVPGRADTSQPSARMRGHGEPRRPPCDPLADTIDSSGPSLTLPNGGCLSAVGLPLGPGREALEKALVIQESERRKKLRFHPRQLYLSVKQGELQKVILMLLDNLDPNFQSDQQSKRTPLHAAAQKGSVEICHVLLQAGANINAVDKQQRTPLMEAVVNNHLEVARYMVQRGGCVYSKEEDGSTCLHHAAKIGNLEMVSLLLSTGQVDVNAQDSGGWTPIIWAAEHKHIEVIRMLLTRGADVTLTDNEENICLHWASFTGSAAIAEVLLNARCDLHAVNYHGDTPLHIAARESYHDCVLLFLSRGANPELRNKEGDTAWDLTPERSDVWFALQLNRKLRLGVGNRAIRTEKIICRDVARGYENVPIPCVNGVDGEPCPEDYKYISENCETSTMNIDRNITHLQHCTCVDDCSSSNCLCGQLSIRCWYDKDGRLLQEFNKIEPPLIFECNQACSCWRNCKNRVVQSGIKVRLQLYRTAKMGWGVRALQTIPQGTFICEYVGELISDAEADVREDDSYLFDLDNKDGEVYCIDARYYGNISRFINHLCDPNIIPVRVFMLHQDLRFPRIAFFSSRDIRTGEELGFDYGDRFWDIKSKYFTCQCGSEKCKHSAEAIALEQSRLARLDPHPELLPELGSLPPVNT
Procedure, shortened: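 Purified G9a or GLP catalytic domain (5 μM) in 50 mM Tris-HCl pH 7.5, 150 mM NaCl incubated with 50 μM compound or DMSO at room temperature (1 h, or 30 and 60 min in time course); intact mass by ESI LC/MS-TOF; adduct % = adduct/(protein + adduct) × 100.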

Chain of Histone-lysine N-methyltransferase SMYD3 (Homo sapiens) (Q9H7B4 whole entry, the tested form may be a part): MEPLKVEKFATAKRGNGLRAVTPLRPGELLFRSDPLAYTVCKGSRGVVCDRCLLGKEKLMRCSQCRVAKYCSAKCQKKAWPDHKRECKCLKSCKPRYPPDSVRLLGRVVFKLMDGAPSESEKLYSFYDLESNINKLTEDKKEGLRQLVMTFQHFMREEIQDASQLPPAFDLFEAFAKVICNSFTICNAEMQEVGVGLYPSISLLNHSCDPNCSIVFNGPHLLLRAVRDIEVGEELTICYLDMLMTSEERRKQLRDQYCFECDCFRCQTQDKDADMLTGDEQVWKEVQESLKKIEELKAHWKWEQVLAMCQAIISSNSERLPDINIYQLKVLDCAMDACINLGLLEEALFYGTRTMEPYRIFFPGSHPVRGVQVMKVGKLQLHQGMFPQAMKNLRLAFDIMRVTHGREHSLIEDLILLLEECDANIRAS
Chain of Histone-lysine N-methyltransferase EZH2 (Homo sapiens) (Q15910 whole entry, looked up, the tested form may be a part): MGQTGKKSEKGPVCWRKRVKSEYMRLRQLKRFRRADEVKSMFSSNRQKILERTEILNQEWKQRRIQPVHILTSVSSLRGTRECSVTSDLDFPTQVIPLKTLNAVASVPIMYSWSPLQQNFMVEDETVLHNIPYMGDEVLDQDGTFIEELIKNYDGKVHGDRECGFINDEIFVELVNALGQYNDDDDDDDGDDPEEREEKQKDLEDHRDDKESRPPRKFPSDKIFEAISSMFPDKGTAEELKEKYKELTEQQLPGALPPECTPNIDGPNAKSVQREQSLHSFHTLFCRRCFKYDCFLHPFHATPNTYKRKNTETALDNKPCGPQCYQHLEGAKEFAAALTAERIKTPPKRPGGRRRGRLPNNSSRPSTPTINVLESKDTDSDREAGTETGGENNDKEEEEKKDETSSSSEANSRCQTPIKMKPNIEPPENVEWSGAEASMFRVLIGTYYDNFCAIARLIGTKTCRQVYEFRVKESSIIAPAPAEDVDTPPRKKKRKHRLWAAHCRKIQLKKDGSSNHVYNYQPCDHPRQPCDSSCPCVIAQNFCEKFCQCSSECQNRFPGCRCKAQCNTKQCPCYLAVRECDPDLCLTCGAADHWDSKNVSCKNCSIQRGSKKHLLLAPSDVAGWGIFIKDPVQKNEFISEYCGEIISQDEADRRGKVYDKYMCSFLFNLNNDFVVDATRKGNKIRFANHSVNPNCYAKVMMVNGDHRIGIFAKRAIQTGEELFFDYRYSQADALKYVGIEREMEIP
Chain of Histone-lysine N-methyltransferase SUV39H1 (Homo sapiens) (O43463 whole entry, the tested form may be a part): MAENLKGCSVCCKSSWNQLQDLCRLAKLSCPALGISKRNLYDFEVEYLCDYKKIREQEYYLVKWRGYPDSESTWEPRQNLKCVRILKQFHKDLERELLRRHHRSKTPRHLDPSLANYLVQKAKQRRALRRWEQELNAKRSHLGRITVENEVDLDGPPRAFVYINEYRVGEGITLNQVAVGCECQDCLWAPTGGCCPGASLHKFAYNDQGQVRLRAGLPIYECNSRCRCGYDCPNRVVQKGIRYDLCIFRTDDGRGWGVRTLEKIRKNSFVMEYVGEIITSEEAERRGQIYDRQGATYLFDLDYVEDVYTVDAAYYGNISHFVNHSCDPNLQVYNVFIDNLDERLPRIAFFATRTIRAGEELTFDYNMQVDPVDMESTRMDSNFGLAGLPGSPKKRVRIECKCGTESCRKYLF
Chain of Histone-lysine N-methyltransferase EHMT1 (Homo sapiens) (Q9H9B1 whole entry, the tested form may be a part): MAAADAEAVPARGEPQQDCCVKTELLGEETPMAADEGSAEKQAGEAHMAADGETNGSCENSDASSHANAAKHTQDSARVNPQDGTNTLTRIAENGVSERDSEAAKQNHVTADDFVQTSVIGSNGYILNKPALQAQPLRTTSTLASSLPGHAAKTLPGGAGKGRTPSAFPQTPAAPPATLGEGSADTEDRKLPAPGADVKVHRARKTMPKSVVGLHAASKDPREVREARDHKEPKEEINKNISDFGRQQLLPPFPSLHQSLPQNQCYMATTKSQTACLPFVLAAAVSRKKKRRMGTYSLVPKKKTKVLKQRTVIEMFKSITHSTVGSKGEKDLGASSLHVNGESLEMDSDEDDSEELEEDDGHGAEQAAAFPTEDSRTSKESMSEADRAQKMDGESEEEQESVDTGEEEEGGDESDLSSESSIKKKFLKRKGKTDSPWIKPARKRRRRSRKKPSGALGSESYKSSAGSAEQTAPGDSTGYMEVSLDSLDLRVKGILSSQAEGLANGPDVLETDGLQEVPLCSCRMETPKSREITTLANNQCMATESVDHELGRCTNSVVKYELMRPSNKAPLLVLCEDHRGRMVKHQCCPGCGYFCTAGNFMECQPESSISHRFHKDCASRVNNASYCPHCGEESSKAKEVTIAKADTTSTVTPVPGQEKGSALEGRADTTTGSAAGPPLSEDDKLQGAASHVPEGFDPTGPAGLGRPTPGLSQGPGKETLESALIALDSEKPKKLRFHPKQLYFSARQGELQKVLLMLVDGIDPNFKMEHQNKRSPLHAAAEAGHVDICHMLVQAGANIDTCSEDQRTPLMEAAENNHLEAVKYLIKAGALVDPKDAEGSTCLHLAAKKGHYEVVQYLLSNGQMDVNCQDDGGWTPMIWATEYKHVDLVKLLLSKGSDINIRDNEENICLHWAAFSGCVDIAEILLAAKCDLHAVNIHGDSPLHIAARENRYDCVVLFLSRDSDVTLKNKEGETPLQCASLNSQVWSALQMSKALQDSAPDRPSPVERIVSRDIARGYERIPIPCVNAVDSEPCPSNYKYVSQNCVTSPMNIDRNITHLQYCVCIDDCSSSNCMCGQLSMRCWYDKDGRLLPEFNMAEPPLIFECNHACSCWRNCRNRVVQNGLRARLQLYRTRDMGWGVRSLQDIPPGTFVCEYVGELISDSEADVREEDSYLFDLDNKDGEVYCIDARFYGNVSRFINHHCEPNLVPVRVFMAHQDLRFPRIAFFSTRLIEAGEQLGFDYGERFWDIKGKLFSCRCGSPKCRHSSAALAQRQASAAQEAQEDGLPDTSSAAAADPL
Chain of N-lysine methyltransferase KMT5A (Homo sapiens) (Q9NQR1 whole entry, the tested form may be a part): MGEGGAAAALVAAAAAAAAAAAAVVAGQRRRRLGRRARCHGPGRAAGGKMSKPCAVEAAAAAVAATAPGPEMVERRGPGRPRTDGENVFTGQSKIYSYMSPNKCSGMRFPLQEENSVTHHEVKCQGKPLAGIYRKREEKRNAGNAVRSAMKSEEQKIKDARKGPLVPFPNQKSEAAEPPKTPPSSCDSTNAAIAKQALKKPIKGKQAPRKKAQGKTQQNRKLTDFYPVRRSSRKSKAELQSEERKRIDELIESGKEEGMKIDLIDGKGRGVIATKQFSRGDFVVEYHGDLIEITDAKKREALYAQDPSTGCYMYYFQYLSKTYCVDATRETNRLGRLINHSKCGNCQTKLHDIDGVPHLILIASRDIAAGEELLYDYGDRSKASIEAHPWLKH

`C=CC(=O)Nc1cc(NC2CCN(C(C)C)CC2)c2cc(OC)c(OCCCN3CCCC3)cc2n1` gave an inhibition [1] of less than 50%, an inhibition [2] of less than 50% and an inhibition [3] of less than 50%. The inhibition [4] was less than 50%, the inhibition [5] was “Tde” and the inhibition [6] was “Tde”.
